How the values were obtained:
[1] = target: Mitogen-activated protein kinase kinase kinase 10 (Homo sapiens, UniProt Q02779); test: Inhibition of MLK2 (unknown origin)
[2] = (§1) Neuroprotective activity in E14.5 rat embryo DRG neurons; format: functional; conditions: drg neuron
How it was run: (§2)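 DRG neurons freshly dissected from E14.5 rat embryos, plated at 1200−2000 cells/well on an astrocyte monolayer in DMEM/F12 with N3 supplement, 0.18% glucose and 25 ng/mL NGF. 200 μM uridine and 100 μM 5-fluorodeoxyuridine added next day. Cultured 4 days before axon degeneration assay. IC50 reported.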

DRG neuron = test: as §1; format: functional; how it was run: as §2
[3] = target: Mitogen-activated protein kinase 9 (Homo sapiens, UniProt P45984); test: Inhibition of JNK2 (unknown origin)
Chain of Mitogen-activated protein kinase 9 (P45984 whole entry): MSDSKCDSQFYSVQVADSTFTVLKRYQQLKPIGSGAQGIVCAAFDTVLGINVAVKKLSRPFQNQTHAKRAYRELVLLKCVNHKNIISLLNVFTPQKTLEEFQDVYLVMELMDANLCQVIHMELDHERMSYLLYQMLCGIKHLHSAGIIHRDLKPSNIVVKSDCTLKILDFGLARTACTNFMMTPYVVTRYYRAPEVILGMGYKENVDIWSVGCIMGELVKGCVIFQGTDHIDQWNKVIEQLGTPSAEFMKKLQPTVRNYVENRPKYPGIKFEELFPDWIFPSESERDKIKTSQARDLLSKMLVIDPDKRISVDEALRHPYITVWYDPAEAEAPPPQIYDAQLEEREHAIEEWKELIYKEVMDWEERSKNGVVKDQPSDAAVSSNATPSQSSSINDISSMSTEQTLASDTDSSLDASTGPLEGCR

[4] = target: T1, Dual specificity mitogen-activated protein kinase kinase 7 (Homo sapiens, UniProt O14733); test: Inhibition of MKK7 (unknown origin)
T1 sequence (O14733 whole entry): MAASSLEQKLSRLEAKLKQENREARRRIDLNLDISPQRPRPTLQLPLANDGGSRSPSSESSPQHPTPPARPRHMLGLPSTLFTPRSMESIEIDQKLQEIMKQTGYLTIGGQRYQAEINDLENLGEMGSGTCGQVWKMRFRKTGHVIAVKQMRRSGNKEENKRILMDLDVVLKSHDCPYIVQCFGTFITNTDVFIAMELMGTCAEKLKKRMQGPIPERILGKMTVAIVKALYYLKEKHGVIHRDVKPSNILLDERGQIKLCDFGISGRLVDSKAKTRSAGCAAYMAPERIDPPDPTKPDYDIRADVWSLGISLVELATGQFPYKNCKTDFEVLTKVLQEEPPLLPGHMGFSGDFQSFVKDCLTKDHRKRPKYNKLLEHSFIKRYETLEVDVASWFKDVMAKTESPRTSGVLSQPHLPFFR

Mus musculus = test: Neuroprotective activity against po dosed C57Bl/6 mouse optic nerve crush model assessed as reduction of phosphorylated c-Jun level in retina administered 30 mins prior to nerve crush injury measured after 6 hrs by MSD ELISA; format: functional, organism-based
How it was run: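 C57Bl/6 mice dosed orally at two dose levels (MCT suspension) or vehicle, 30 min before optic nerve crush. Retinal p-c-Jun measured 6 h post-injury by MSD ELISA, expressed relative to uncrushed vehicle controls. N = 5 vehicle, 6 per treated group. Mean ± SEM.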

[5] = Volume of distribution at steady state in dog at 1 mg/kg, iv and 5 mg/kg, po; format: ADME, organism-based, Canis lupus familiaris; conditions: in vivo, read-out: Vdss
How it was run: (§3)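 Single-compound PK. Intravenous dose 1 mg/kg given as a 60% PEG solution. Oral dose 5 mg/kg given as an aqueous suspension in 1% methylcellulose. Plasma clearance, steady-state volume of distribution, half-life and oral bioavailability were determined from these doses.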

[6] = system: T2, Receptor-type tyrosine-protein kinase FLT3 (Homo sapiens), P36888 [D835Y]; test: Inhibition of Flt3 D835Y mutant (unknown origin) at 0.1 uM
T2 sequence (whole entry): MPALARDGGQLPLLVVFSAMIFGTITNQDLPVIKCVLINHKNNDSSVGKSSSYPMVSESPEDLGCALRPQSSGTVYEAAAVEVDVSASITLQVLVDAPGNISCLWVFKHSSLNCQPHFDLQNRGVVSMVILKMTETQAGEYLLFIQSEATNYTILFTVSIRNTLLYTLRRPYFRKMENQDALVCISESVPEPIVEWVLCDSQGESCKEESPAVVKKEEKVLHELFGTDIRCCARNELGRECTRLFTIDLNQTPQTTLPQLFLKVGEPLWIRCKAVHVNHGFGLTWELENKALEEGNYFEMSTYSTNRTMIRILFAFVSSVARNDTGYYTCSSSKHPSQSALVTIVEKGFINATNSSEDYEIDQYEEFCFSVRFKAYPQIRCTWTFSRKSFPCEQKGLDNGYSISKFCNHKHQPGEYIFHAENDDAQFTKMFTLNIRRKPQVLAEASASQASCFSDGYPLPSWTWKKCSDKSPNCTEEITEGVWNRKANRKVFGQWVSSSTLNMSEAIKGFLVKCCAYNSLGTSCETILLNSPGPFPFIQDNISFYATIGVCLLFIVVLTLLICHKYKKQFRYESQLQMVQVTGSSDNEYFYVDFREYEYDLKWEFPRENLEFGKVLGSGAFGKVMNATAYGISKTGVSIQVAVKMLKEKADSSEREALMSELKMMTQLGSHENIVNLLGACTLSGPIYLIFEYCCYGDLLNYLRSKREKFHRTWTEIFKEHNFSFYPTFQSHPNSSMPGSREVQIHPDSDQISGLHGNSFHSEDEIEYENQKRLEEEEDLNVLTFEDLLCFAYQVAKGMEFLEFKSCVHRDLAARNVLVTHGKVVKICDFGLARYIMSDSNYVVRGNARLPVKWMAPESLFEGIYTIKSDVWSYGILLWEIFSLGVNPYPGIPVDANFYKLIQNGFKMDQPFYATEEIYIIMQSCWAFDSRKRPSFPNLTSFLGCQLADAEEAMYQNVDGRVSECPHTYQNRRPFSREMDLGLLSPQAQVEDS
How it was run: (§4)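 Kinase selectivity panel of 298 kinases, test compound at 0.1 μM, percent inhibition reported.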

[7] = Volume of distribution at steady state in cynomolgus monkey at 1 mg/kg, iv and 5 mg/kg, po; format: ADME, organism-based, Macaca fascicularis; conditions: in vivo, read-out: Vdss; how it was run: as §3
[8] = Oral bioavailability in mouse at 5 mg/kg; format: ADME, organism-based; conditions: in vivo; how it was run: as §3
[9] = target: Mitogen-activated protein kinase kinase kinase 9 (Homo sapiens, UniProt P80192); test: Inhibition of MLK1 (unknown origin)
Chain of Mitogen-activated protein kinase kinase kinase 9 (P80192 whole entry): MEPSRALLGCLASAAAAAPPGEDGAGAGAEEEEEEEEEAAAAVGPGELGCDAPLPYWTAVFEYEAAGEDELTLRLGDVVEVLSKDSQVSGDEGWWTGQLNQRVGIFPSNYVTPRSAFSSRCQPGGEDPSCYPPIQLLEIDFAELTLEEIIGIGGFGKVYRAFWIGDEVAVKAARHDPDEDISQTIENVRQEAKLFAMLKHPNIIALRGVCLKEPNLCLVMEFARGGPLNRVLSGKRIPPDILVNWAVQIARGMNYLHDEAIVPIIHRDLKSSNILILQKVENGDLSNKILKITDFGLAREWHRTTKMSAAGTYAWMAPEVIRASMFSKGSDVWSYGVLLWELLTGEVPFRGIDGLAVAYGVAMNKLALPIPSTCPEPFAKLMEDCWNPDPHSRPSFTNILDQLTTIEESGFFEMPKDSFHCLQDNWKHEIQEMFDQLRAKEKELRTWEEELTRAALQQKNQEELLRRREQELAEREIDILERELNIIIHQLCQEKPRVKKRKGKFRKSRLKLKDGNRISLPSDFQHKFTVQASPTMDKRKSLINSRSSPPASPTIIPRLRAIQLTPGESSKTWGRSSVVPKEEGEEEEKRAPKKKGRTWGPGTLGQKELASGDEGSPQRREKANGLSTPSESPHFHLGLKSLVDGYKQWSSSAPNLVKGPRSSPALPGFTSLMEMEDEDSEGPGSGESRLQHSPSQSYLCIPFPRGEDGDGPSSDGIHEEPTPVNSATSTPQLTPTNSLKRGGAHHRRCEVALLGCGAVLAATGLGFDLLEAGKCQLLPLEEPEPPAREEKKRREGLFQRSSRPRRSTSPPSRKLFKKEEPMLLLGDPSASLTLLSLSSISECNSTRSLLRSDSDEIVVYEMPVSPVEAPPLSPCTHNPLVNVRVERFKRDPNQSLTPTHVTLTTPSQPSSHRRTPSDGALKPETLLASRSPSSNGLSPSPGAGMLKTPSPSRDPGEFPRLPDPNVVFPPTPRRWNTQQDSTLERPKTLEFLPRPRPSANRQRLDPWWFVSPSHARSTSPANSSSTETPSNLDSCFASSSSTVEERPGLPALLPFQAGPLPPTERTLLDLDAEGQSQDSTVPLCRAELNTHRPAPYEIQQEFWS

[10] = target: Serine/threonine-protein kinase 16 (Homo sapiens) (UniProt O75716); test: Inhibition of STK16 (unknown origin) at 0.1 uM; how it was run: as §4
Chain of Serine/threonine-protein kinase 16 (Homo sapiens) (O75716 whole entry): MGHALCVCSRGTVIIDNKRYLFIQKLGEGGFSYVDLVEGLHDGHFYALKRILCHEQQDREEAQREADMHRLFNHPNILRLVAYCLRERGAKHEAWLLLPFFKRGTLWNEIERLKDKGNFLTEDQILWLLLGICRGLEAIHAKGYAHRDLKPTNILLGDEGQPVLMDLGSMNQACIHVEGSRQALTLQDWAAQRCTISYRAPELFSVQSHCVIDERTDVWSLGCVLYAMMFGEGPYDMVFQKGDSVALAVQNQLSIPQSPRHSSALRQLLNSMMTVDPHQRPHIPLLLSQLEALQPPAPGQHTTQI

[11] = Oral bioavailability in dog at 5 mg/kg; format: ADME, organism-based, Canis lupus familiaris; conditions: in vivo; how it was run: as §3
[12] = target: T3, Dual specificity mitogen-activated protein kinase kinase 4 (Homo sapiens, UniProt P45985); test: Inhibition of MKK4 (unknown origin)
T3 sequence (P45985 whole entry): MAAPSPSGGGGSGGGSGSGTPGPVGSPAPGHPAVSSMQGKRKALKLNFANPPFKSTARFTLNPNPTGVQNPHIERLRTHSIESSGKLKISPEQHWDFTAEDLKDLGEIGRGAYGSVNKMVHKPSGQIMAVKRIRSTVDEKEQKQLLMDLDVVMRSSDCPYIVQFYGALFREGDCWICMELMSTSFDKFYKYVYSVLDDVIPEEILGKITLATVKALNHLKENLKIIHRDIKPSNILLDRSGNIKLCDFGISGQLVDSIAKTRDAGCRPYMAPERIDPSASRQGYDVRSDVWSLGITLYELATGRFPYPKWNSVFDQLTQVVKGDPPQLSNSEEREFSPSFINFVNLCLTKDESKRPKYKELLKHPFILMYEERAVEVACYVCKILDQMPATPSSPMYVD

[13] = target: Tyrosine-protein kinase SYK (Homo sapiens) (UniProt P43405); test: Inhibition of Syk (unknown origin) at 0.1 uM; how it was run: as §4
[14] = target: Proto-oncogene tyrosine-protein kinase Src (Homo sapiens) (UniProt P12931); test: Inhibition of Src (unknown origin) at 0.1 uM; how it was run: as §4
Chain of Proto-oncogene tyrosine-protein kinase Src (Homo sapiens) (P12931 2-536 limits assumed): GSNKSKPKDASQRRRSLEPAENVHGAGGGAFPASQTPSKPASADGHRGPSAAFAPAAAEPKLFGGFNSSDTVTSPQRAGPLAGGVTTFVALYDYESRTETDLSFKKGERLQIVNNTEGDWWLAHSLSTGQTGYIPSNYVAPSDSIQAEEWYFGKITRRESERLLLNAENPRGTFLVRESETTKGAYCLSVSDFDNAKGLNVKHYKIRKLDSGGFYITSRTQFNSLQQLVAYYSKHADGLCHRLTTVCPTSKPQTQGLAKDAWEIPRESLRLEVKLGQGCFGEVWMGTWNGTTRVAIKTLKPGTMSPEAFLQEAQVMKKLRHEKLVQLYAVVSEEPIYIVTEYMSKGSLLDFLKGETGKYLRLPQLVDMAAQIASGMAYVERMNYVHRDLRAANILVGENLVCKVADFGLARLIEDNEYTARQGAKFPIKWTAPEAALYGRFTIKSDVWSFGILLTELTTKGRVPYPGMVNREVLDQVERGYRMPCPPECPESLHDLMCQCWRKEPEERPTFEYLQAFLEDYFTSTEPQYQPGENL

[15] = Half life in dog at 1 mg/kg, iv and 5 mg/kg, po; format: ADME, organism-based, Canis lupus familiaris; conditions: in vivo; how it was run: as §3

Chain of Mitogen-activated protein kinase kinase kinase 10 (Q02779 whole entry): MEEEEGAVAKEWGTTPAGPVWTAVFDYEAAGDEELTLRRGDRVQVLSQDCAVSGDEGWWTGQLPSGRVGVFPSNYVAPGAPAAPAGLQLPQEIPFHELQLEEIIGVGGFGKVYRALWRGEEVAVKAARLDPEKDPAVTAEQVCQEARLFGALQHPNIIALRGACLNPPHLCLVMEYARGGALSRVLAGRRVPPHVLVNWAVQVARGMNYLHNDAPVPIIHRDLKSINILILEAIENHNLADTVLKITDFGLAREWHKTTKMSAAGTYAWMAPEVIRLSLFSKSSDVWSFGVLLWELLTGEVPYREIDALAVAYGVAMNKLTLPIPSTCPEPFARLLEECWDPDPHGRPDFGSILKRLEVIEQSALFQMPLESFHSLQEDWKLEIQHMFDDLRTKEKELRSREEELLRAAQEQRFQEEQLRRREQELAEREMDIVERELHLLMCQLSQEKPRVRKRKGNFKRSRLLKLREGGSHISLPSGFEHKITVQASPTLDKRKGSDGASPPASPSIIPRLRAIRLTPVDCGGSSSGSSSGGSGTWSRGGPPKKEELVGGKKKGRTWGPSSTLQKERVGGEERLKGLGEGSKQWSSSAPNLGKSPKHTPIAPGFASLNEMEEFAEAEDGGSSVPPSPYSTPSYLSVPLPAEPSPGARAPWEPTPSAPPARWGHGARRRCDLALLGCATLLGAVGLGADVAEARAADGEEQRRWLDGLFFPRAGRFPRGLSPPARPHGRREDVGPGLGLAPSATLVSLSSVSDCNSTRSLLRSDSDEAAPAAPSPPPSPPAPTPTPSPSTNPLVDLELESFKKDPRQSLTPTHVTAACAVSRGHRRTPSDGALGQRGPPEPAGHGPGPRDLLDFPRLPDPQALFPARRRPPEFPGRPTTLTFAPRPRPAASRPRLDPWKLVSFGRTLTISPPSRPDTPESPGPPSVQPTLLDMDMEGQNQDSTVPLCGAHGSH

IC50 [1]: 0.767 µM
IC50 [3]: 0.514 µM
IC50 [4]: > 5 µM
Vd [5]: 6.5 L/kg
inhibition [6]: > 80%
Vd [7]: 3.1 L/kg
bioavailability [8]: 45%
IC50 [9]: 0.0678 µM
inhibition [10]: > 80%
bioavailability [11]: 32%
IC50 [12]: > 5 µM
inhibition [13]: > 80%
inhibition [14]: > 80%
half-life [15]: 4 h
Structure (SMILES): N#Cc1ccnc(Nc2cc(C3CCN(C4COC4)CC3)cc(N3CCC(F)(F)C3)n2)c1
IC50 [2]: 0.107 µM
Activity (DRG neuron): Dose-dependent effect
Activity (Mus musculus): Dose-dependent effect
